ChEMBL document CHEMBL1132196, “Synthesis, biochemical evaluation, and classical and three-dimensional quantitative structure-activity relationship studies of 7-substituted-1,2,3,4-tetrahydroisoquinolines and their relative affinities toward phenylethanolamine N-methyltransferase and the alpha2-adrenoceptor” (J Med Chem, 1999)

Columns and labels:
[1] = biological target: T1, Phenylethanolamine N-methyltransferase (Bos taurus, UniProt P10938); test: In vitro inhibitory activity against bovine adrenal phenylethanolamine N-methyl-transferase (PNMT)
T1 sequence (P10938 whole entry): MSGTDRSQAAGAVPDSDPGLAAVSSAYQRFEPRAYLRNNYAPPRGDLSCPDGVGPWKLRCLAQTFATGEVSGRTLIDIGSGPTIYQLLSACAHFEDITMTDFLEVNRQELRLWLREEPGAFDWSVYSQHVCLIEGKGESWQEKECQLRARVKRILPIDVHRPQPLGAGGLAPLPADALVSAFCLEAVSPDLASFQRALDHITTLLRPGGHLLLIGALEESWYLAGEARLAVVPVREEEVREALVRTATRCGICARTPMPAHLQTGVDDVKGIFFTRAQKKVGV

Bos taurus = organism: Bos taurus; test: Binding selectivity against PNMT and alpha-2-adrenoceptors, measured as a ratio of respective in vitro Ki's.
[2] = biological target: T2, Adrenergic receptor alpha-2 (Rattus norvegicus, UniProt P22086+P19328+P22909); test: In vitro inhibitory activity against Alpha-2 adrenergic receptor using [3H]clonidine as radioligand in male Sprague-Dawley rats; assay type: protein assay
T2 sequence (P22086 whole entry): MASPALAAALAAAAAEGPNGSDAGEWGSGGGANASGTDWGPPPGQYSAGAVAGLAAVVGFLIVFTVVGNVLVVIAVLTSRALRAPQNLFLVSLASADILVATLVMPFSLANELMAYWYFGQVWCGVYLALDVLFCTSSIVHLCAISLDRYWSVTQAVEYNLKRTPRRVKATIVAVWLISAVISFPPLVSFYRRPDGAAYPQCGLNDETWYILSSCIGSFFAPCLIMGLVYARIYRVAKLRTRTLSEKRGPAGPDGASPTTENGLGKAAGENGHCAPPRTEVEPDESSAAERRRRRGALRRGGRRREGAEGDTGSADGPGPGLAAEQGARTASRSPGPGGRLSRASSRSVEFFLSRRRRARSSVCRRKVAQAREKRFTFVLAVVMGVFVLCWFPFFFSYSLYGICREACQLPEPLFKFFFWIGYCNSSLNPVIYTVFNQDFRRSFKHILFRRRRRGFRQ
T2 sequence (P19328 whole entry): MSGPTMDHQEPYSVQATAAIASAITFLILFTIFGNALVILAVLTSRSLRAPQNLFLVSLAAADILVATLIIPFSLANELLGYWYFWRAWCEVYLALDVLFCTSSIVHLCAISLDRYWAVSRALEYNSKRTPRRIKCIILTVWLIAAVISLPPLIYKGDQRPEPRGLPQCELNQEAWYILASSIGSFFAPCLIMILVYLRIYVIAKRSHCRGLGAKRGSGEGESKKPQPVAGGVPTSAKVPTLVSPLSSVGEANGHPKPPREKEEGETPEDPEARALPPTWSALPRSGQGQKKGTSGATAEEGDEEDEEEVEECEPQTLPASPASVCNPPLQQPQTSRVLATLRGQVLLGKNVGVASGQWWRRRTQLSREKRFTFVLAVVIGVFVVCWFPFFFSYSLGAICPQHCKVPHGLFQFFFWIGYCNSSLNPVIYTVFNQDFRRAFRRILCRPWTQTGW
T2 sequence (P22909 whole entry): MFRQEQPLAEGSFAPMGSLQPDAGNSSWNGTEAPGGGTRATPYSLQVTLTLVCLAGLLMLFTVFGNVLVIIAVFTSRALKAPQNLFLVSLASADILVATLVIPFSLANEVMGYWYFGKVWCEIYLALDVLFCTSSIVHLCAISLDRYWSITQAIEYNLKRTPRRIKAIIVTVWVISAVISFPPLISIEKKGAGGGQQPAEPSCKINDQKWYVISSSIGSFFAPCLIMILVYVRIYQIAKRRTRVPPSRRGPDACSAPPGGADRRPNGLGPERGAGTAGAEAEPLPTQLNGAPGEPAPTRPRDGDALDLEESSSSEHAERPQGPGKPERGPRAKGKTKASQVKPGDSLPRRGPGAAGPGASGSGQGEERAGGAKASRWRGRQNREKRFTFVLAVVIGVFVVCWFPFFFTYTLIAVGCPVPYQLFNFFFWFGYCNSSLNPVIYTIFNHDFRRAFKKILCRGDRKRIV
Outline: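 Rat cerebral cortex (male Sprague–Dawley) homogenised in ice-cold 50 mM Tris/HCl pH 7.7, washed by three 50 000g spins, resuspended in 200 volumes. [3H]clonidine 4.0 nM final, 25 °C for 30 min, filtration, scintillation counting. Nonspecific binding with 2 μM phentolamine. Quadruplicate, five concentrations over 16-fold range. IC50 by log-probit; Ki = IC50/(1+[clonidine]/KD).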

[3] = biological target: T1, Phenylethanolamine N-methyltransferase; test: In vitro inhibitory activity against bovine adrenal phenylethanolamine N-methyltransferase(PNMT)

Compound | Ki [1] | Selectivity (Bos taurus) | Ki [2] | Ki [3]
Nc1ccc2c(c1)CNCC2 | 27 µM | 0.11 | – | –
CS(=O)(=O)Nc1ccc2c(c1)CNCC2 | – | 0.23 | – | –
COC(=O)c1ccc2c(c1)CNCC2 | 6.7 µM | 0.68 | – | –
O=S(=O)(c1ccccc1)c1ccc2c(c1)CNCC2 | 14 µM | 1.5 | 21 µM | –
N#Cc1ccc2c(c1)CNCC2 | 1.4 µM | 5.2 | – | –
O=[N+]([O-])c1ccc2c(c1)CNCC2 | 0.41 µM | 10 | – | –
O=C(c1ccc2c(c1)CNCC2)C(F)(F)F | 5.7 µM | 5.6 | – | –
C[S+]([O-])c1ccc2c(c1)CNCC2 (configuration not stated) | 45 µM | 1.1 | 51 µM | –
CS(=O)(=O)N(c1ccc2c(c1)CNCC2)S(C)(=O)=O | ~4500 µM | 0.042 | – | –
O=S(=O)(Nc1ccc(Cl)cc1)c1ccc2c(c1)CNCC2 | – | 2.4 | – | –
Brc1ccc2c(c1)CNCC2 | – | – | – | 0.29 µM
COc1ccc2c(c1)CNCC2 | 21 µM | 0.022 | – | –
CC(=O)c1ccc2c(c1)CNCC2 | 4.9 µM | 1.2 | – | –
O=C(c1ccccc1)c1ccc2c(c1)CNCC2 | 2.9 µM | 9.3 | – | –
O=S(=O)(c1ccc2c(c1)CNCC2)C(Cl)(Cl)Cl | – | – | – | 1.3 µM
CS(=O)(=O)c1ccc2c(c1)CNCC2 | 1.3 µM | 120 | 160 µM | –
CC(=O)Nc1ccc2c(c1)CNCC2 | 190 µM | 0.48 | 9.1 µM | –
OCc1ccc2c(c1)CNCC2 | 11 µM | 0.21 | – | –
NC(=O)c1ccc2c(c1)CNCC2 | 64 µM | 0.36 | – | –
C=CCS(=O)(=O)c1ccc2c(c1)CNCC2 | 9.8 µM | 9.7 | – | –
CS(=O)(=O)NCc1ccc2c(c1)CNCC2 | – | 0.055 | – | –
NS(=O)(=O)c1ccc2c(c1)CNCC2 | – | 180 | – | –
NCc1ccc2c(c1)CNCC2 | 1900 µM | 0.0063 | – | –
Oc1ccc2c(c1)CNCC2 | – | 0.85 | – | –
O=C(O)c1ccc2c(c1)CNCC2 | 470 µM | 1 | – | –
